Test results reported in publication PMC8777244 (Biochemistry and Biophysics Reports, 2022).
Each block holds one molecule with its values, some of them ahead of it.

Columns and labels:
CaM [1] = assay: CaM binding to DHs by isothermal titration calorimetry; conditions: for Heat enthalpy change relative to DH665-719: fold of DH665-719 enthalpy
[2] = Solubility of DH proteins in bacterial expression; type: physicochemical; conditions: E. coli expression
CaM [3] = assay: CaM interaction by size-exclusion chromatography; type: binding
Method in brief: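 HPLC size-exclusion used a Shodex KW802.5 column at 1.0 mL/min with 280 nm detection. Buffer was Tris, pH 7.5, with 0.2 M NaCl (range 0.2–0.5 M) plus 2 mM Ca²⁺ or 1 mM EDTA. Samples were filtered through 0.45 μm. MBP-DH constructs, alone or mixed with CaM or Dansyl-CaM, were compared with BSA. Collected fractions were assayed for Dansyl fluorescence.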

Dynamic light scattering = type: physicochemical
Method in brief: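 DLS was run on a DynaPro NanoStar. Samples at 1 mg/mL in 50 mM Tris, pH 7.5, were filtered through 0.45 then 0.1 μm and equilibrated 2 min at 25 °C. Acquisition was 5 s, with minimum peak intensity 1% and correlation cut-offs of 0.5 and 100,000 μs. Ten autocorrelation functions were averaged and fitted to decaying exponentials for the diffusion coefficient. Rh was calculated assuming spheres.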

[4] = Size-exclusion chromatography, oligomeric states; type: physicochemical
Method in brief: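 HPLC gel filtration of amylose-purified MBP-fused NOX5 dehydrogenase domain, run against CaM and BSA references. Column equilibrated in Tris pH 7.5 (50 mM per figure legends, 20 mM per methods) with 0.2 M NaCl (0.2–0.5 M range), plus 2 mM Ca²⁺ or 1 mM EDTA. Runs at 1.0 mL/min with 280 nm detection. 2 M urea added to partially dissociate oligomers. Species assigned by elution time.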

[5] = 1 mg/mL, 50 mM Tris, pH 7.5, 25 °C

Stoichiometry, ITC CaM/DH (CaM [1]; CaM (titrant) into DH (near 2 μM), 50 mM Tris, pH 7.5, 2 mM Ca^2+, 25 °C, MBP-fused DH): 1.18 ± 0.05
Heat enthalpy change relative to DH665-719 (CaM [1]): approximately double
B1: DH528-719: MBP-fused truncated Nox5 dehydrogenase domain residues 528–719 (∼62 kDa) (protein)
chain: PTRRIFASEHAVLIGAGIGITPFASILQSIMYRHQKRKHTCPSCQHSWIEGVQDNMKLHKVDFIWINRDQRSFEWFVSLLTKLEMDQAEEAQYGRFLELHMYMTSALGKNDMKAIGLQMALDLLANKEKKDSITGLQTRTQPGRPDWSKVFQKVAAEKKGKVQVFFCGSPALAKVLKGHCEKFGFRFFQENF
modifications: left off: MBP, N-terminal, kept
Solubility [2]: most soluble
Share of D-CaM in DH fractions (CaM [3]; equal amounts of D-CaM and DH528-719, Ca^2+): approximately half

Heat enthalpy change relative to DH665-719 (CaM [1]): approximately double
B2: DH584-719: MBP-fused truncated Nox5 dehydrogenase domain residues 584–719 (56 kDa) (protein)
chain: KLHKVDFIWINRDQRSFEWFVSLLTKLEMDQAEEAQYGRFLELHMYMTSALGKNDMKAIGLQMALDLLANKEKKDSITGLQTRTQPGRPDWSKVFQKVAAEKKGKVQVFFCGSPALAKVLKGHCEKFGFRFFQENF
modifications: left off: MBP, N-terminal, kept
Decay of autocorrelation function (Dynamic light scattering; [5]): > 100 μs
Hydrodynamic radius (Rh) (Dynamic light scattering; [5]): 8.3 nm
Poly-distribution (%pd) (Dynamic light scattering; [5]): 42.5%
Estimated average molecular weight (DLS) (Dynamic light scattering; Raleigh sphere assumption, qualitative): ~450 kDa
SEC elution time, major peak ([4]; 50 mM Tris, pH 7.5, 0.2 M NaCl): 6.7 min
SEC elution time, very minor peak (monomer) ([4]; 50 mM Tris, pH 7.5, 0.2 M NaCl): ~9.5 min
SEC elution time, monomer, 2 M urea ([4]; 2 M urea, 50 mM Tris, pH 7.5, 0.2 M NaCl, Species 1): 9.52 min
SEC elution time, dimer, 2 M urea ([4]; 2 M urea, 50 mM Tris, pH 7.5, 0.2 M NaCl, Species 2): 8.02 min
SEC elution time, trimer, 2 M urea ([4]; 2 M urea, 50 mM Tris, pH 7.5, 0.2 M NaCl, Species 3 (∼168 kDa)): 7.25 min
SEC elution time, tetramer, 2 M urea ([4]; 2 M urea, 50 mM Tris, pH 7.5, 0.2 M NaCl, Species 4 (∼224 kDa)): 6.71 min
Dominant oligomer, high ionic strength ([4]; >0.25 M NaCl): favors trimer formation
Effect of DTT and Ca^2+ on HPLC profile ([4]; reducing agent DTT and Ca^2+ ions): did not affect its HPLC profile
Effect of CaM on DH oligomer (CaM [3]; CaM binding, Ca^2+): the dimer disappeared

Stoichiometry nCaM/DH, ITC at high DH concentration (CaM [1]; CaM into 20–50 μM DH, Ca^2+, low value attributed to DH degradation): lower than 1
Heat enthalpy change relative to DH665-719 (CaM [1]): approximately double
B3: DH605-719: MBP-fused truncated Nox5 dehydrogenase domain residues 605–719, contains REFBD and CMBD sequences (protein)
chain: SLLTKLEMDQAEEAQYGRFLELHMYMTSALGKNDMKAIGLQMALDLLANKEKKDSITGLQTRTQPGRPDWSKVFQKVAAEKKGKVQVFFCGSPALAKVLKGHCEKFGFRFFQENF
modifications: left off: MBP, N-terminal, kept
